# From ChEMBL document CHEMBL1146581, “Induction of apoptosis by xanthones from mangosteen in human leukemia cell lines” (J Nat Prod, 2003)
# Activity calls are given as the source filed them. The rule behind the calls is not given here.
# Key:
# [1] = tested on: HL-60; assay: Cytotoxicity against human HL60 cells assessed as cell viability after 72 hrs by Trypan blue exclusion test; type: functional, cell-based; conditions: HL-60, 72 h
# Outline: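 HL60 (RIKEN Cell Bank) in RPMI-1640 with 10% heat-inactivated FBS, seeded at 1 × 10^5/mL. Exposed for 72 h to 5–40 µM compound added in DMSO (final 0.1% v/v). Viable cells counted by trypan blue dye exclusion. IC50 read from concentration–growth curves. Means ± SD of three experiments.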
# [2] = tested on: K562; assay: Cytotoxicity against human K562 cells assessed as cell viability at 10 uM after 72 hrs by Trypan blue exclusion test; type: functional, cell-based
# Outline: (§1)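 Leukemia lines (RIKEN Cell Bank) grown in RPMI-1640 with 10% heat-inactivated FBS. Growth curves were followed at 1, 2, 5 and 10 µM compound delivered in DMSO (final 0.1% v/v), with untreated controls. Viable cell number counted by trypan blue dye exclusion in a counting chamber.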
# [3] = tested on: NB-4; assay: Cytotoxicity against human NB4 cells assessed as cell viability at 10 uM after 72 hrs by Trypan blue exclusion test; type: functional, cell-based; outline: as §1
# [4] = tested on: U-937; assay: Cytotoxicity against human U937 cells assessed as cell viability at 10 uM after 72 hrs by Trypan blue exclusion test; type: functional, cell-based; outline: as §1
# [5] = tested on: K562; assay: Cytotoxicity against human K562 cells assessed as cell viability at 5 uM after 72 hrs by Trypan blue exclusion test; type: functional, cell-based; outline: as §1
# [6] = tested on: NB-4; assay: Cytotoxicity against human NB4 cells assessed as cell viability at 5 uM after 72 hrs by Trypan blue exclusion test; type: functional, cell-based; outline: as §1
# [7] = tested on: U-937; assay: Cytotoxicity against human U937 cells assessed as cell viability at 5 uM after 72 hrs by Trypan blue exclusion test; type: functional, cell-based; outline: as §1
# [8] = tested on: PBMC; assay: Cytotoxicity against concanavalin A-stimulated human PBMC cells at 10 uM after 72 hrs by Trypan blue exclusion test; type: cell-based
# Outline: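 Lymphocytes from healthy donors in RPMI-1640 with 10% heat-inactivated FBS, stimulated with concanavalin-A (75 µg/mL) for 48 h, then exposed to compound in DMSO (final 0.1% v/v). Viable cells counted by trypan blue dye exclusion in a counting chamber.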
# [9] = tested on: HL-60; assay: Induction of apoptosis in human HL60 cells assessed as nuclear condensation and fragmentation at 10 uM after 24 hrs using Hoechst stain by fluorescence microscopy; type: functional, cell-based
# Outline: (§2)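 Cells treated 24 h at 10 µM. Hoechst 33342 was added to the medium at 5 µg/mL for 30 min. Cells were then washed in PBS and nuclear condensation/fragmentation was scored by fluorescence microscopy (×400).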
# [10] = tested on: K562; assay: Induction of apoptosis in human K562 cells assessed as nuclear condensation and fragmentation at 10 uM after 24 hrs using Hoechst stain by fluorescence microscopy; type: functional, cell-based; outline: as §2
# [11] = tested on: NB-4; assay: Induction of apoptosis in human NB4 cells assessed as nuclear condensation and fragmentation at 10 uM after 24 hrs using Hoechst stain by fluorescence microscopy; type: functional, cell-based; outline: as §2
# [12] = tested on: U-937; assay: Induction of apoptosis in human U937 cells assessed as nuclear condensation and fragmentation at 10 uM after 24 hrs using Hoechst stain by fluorescence microscopy; type: functional, cell-based; outline: as §2
# [13] = tested on: HL-60; assay: Induction of apoptosis in human HL60 cells assessed as DNA ladder formation at 10 uM after 24 hrs by agarose gel electrophoresis; type: functional, cell-based
# [14] = tested on: K562; assay: Induction of apoptosis in human K562 cells assessed as DNA ladder formation at 10 uM after 24 hrs by agarose gel electrophoresis; type: functional, cell-based
# [15] = tested on: NB-4; assay: Induction of apoptosis in human NB4 cells assessed as DNA ladder formation at 10 uM after 24 hrs by agarose gel electrophoresis; type: functional, cell-based
# [16] = tested on: U-937; assay: Induction of apoptosis in human U937 cells assessed as DNA ladder formation at 10 uM after 24 hrs by agarose gel electrophoresis; type: functional, cell-based
# [17] = tested on: HL-60; assay: Induction of apoptosis in human HL60 cells assessed as caspase 3 activation at 10 uM by Western blot; type: functional, cell-based
# Outline: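 HL60 treated with 10 µM over a time course. Lysis was in Tris pH 7.4/NP-40/deoxycholate/SDS buffer with protease inhibitors, 30 min on ice. 10 µg protein was run on a 5–20% SDS gradient gel and blotted to PVDF. The blot was probed overnight at 4 °C with rabbit anti-caspase-3, then HRP anti-rabbit, and detected by ECL. Pro (32 kD) and active (19/17 kD) forms were read.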
smiles,measurement,setting,value
COc1c(O)cc2oc3cc(O)c(CC=C(C)C)c(O)c3c(=O)c2c1CC=C(C)C [MANGOSTIN],IC50,[1],6.8 µM
same,Activity,[2],Active
same,Activity,[3],Active
same,Activity,[4],Active
same,Activity,[5],Active
same,Activity,[6],Active
same,Activity,[7],Active
same,Activity,[8],Non-toxic
same,Activity,[9],Active
same,Activity,[10],Active
same,Activity,[11],Active
same,Activity,[12],Active
same,Activity,[13],Active
same,Activity,[14],Active
same,Activity,[15],Active
same,Activity,[16],Active
same,Activity,[17],Active
CC(C)=CCc1c(O)cc2oc3cc(O)c(O)c(CC=C(C)C)c3c(=O)c2c1O,IC50,[1],6.1 µM
COc1cc2oc3ccc(O)cc3c(=O)c2c(O)c1CC=C(C)C,IC50,[1],23.6 µM
CC(C)=CCc1c(O)cc2oc3c(CC=C(C)C)c(O)c(O)c(CC=C(C)C)c3c(=O)c2c1O [GARCINONE E],IC50,[1],15 µM
CC(C)=CCC/C(C)=C/Cc1c(O)cc2oc3c(O)cccc3c(=O)c2c1O [MANGOSTINONE],IC50,[1],19 µM
COc1cc2oc3cc(O)c(OC)c(CC=C(C)C)c3c(=O)c2c(O)c1CC=C(C)C,IC50,[1],7.6 µM
